CHO parental Ca: counter-screen: ATP calcium response change in parental CHO cells | parental CHO-K1, ATP-induced calcium, Fluo-8 fluorescence | inhibition, % at 5.6 µM | 0.63% of 330,000 active | AID 463079;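 active = inhibition above that plate's mean sample inhibition plus 3 SD, cut at about 26% in these data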;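 note: 0% = ATP-challenged DMSO wells and 100% = DMSO wells without ATP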
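Material: Parental CHO cells | Reagent: ATP | Compound dosing: Single nominal dose of 5.6 µM per compound | Detection: Intracellular calcium via Fluo-8 no-wash fluorescent dye | Read-out: % inhibition of ATP-induced calcium mobilization | Benchmarks: Low control ATP plus DMSO, high control DMSO only | Replicates: Singlicate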
TAAR1 agonist: agonists of human TAAR1 | CHO RD-HGA16 TAAR1, Fluo-8 calcium fluorescence; vehicle wells 0%, saturating PEA agonist 100% | activation, % at 3 µM | 0.99% of 360,000 active | AID 624467;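 active = activation above the mean activation of all test compounds in the run plus 3 SD, cut at about 38% in these data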
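Assay system – CHO-derived RD-HGA16 cells with stable Gα16 and human TAAR1 · Compound dosing – one-point dosing at 3 µM (nominal) · Incubation – 17-24 h seeding, 75 min 37 °C dye, 30 min RT · Measured by – kinetic Fluo-8 calcium fluorescence · Control set – DMSO vehicle as 0%, PEA at EC100 as 100% · Repeats – single well for each compound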
TAAR1 antagonist: antagonists of human TAAR1 | Q96RJ0 | CHO RD-HGA16 TAAR1, Fluo-8 calcium fluorescence, antagonist | inhibition, % at 3 µM | 1.5% of 360,000 active | AID 624466;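 active = inhibition above a per-plate cutoff, the mean inhibition of test compounds on that plate plus 3 SD, cut at about 49% in these data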;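 note: 0% = DMSO plus EC80 beta-PEA response and 100% = DMSO alone without agonist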
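Test system: hTAAR1-expressing CHO RD-HGA16 cells, Gα16-coupled; Probe or stimulus: EC80 β-phenethylamine stimulus; Compound dosing: single nominal final test compound concentration of 3 µM; Timing: 140 s kinetic read after compound, 140 s after agonist; Signal: Fluo-8 calcium-sensitive fluorescence; Measure: % inhibition of agonist calcium response; Controls: DMSO and EC80 PEA controls.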
OX1R antag-1: blocks the human orexin 1 receptor; OX1R-expressing cells, FRET antagonist read-out; AID 485270; 1.8% of 330,000 active; inhibition, % at 6.6 µM; in the data active = inhibition mostly above about 38%, no sharp cut-off; inactive = mostly below about 40%;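 note: 0% = agonist challenge alone and 100% = reference antagonist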
Target sequence (O43613 whole entry, looked up): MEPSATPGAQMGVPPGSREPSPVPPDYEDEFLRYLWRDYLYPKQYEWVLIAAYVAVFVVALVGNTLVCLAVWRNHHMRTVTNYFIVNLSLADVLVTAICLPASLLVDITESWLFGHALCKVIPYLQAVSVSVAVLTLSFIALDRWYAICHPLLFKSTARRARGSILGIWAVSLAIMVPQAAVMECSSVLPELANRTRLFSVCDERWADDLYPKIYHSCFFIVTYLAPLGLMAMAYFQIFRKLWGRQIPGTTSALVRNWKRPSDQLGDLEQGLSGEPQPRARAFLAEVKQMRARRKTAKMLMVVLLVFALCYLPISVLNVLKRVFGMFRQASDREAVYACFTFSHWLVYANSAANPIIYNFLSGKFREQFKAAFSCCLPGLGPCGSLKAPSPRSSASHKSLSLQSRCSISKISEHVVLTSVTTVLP
OX1R antag-2: antagonists of human orexin 1 receptor; CHO/OX1R cells, Fluo-8 calcium fluorescence, orexin A; inhibition, % at 5 µM; 0.43% of 330,000 active; AID 434989;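 active = inhibition above its plate's threshold, mean inhibition of all tested compounds on the plate plus 3 SD, cut at about 37% in these data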;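 note: 0% = orexin A challenge wells and 100% = SB-334867-A antagonist wells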
GPR7 antag: blocks human GPR7 receptor signaling; P48145; GPR7-expressing cells, fluorescence antagonist assay; inhibition, % at 4.4 µM; 1.1% of 290,000 active; AID 1861; in the data active = inhibition above about 16%, passing the limit was not always enough;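 note: cells stimulated with the agonist NPW; 0% = agonist with vehicle and 100% = vehicle without agonist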
The depositor's hits bear a star; . = no result given. Rows were chosen to be rich in hits. Some 4.5% of all compounds tested hit in one or more screens of this group.

SMILES | CHO parental Ca | TAAR1 agonist | TAAR1 antagonist | OX1R antag-1 | OX1R antag-2 | GPR7 antag
Cc1ccc(-c2csc(=Nc3cccnc3)n2CCCN2CCCC2=O)cc1C | -17 | 4 | -17 | 64* | -17 | 6
Cc1cc(N2CCN(CC(C)(C)O)C[C@H]2C)ccc1N1CCN(CC(C)(C)O)[C@H](C)C1 | . | 1 | -11 | . | . | .
C/C(N)=C(/C#N)C(=O)CSc1nc2ccccc2c(=O)n1CCCO | -6 | 1 | 6 | 9 | 18 | -5
Cc1ccc(S(=O)(=O)N2CCCC2C(=O)OCc2nc3ccccc3s2)cc1 (centres undefined) | 59* | 5 | -3 | 18 | 5 | 6
COc1cc2c(C#CCCO)c(-c3ccsc3)oc(=O)c2cc1OC | -17 | 8 | 31 | 61* | -6 | .
CC(=O)n1cc([C@H]2C=C(C(=O)Nc3ccccc3)O[C@@H](OCc3ccc(CO)cc3)C2)c2ccccc21 | -1 | . | . | 13 | -3 | 1
COC(=O)C(CC(C)C)N(Cc1cc(OC)cc(OC)c1)S(=O)(=O)c1ccccc1Br (centres undefined) | -19 | 4 | 15 | 29 | 32 | .
COc1ccc(Cl)cc1C(=O)N(Cc1nc(-c2cccc(C)c2)no1)C(C)C | 47* | -1 | 29 | 29 | -23 | -17
NS(=O)(=O)c1ccc(NC(=O)COc2ccc(C(=O)c3ccc(F)cc3)cc2)cc1 | 34* | 5 | 33 | 9 | 17 | 2
COc1ccc(NC(=O)CCSc2cc(C)c3ccccc3n2)cc1 | -27 | -5 | -15 | 21 | -14 | 9
NC(=O)CN1CCN(CCN2C(=O)c3cccc4cccc(c34)C2=O)CC1 | -5 | 0 | -5 | 42* | -2 | -9
CN(C)S(=O)(=O)c1cccc(N=c2scc(-c3ccc4c(c3)NC(=O)CO4)n2CC2CCCO2)c1 (centres undefined) | 10 | 27 | 53* | 16 | -1 | 9
Cc1ccc(NC(=O)c2cc3ccccc3oc2=N)cc1 | 5 | 0 | -17 | -1 | 8 | -3
NC(=O)c1ccc(N2CCN(c3ccccc3O)CC2)c([N+](=O)[O-])c1 | 8 | 11 | 1 | 30 | 1 | 16
COCCC1CCCCN1C(=O)c1cc(COc2ccc(-n3cncn3)cc2)on1 (centres undefined) | 53* | 6 | 10 | 47 | 22 | 14
CCCCc1c(-c2ccccc2OC)ncn1CCc1ccccc1OC | . | 48* | 28 | . | . | .
Cc1csc(NC(=O)CCc2nc3ccccc3s2)n1 | -30 | 3 | -8 | 30 | -16 | -15
O=C1Nc2ccccc2/C1=C/C(=O)c1cccs1 | -2 | 9 | 18 | 33 | 19 | 26*
COc1cccc(N2C(=O)CN(Cc3cc(OC)c(OC)c(OC)c3)C2=S)c1 | -17 | 3 | -9 | 22 | -24 | 10
COC(=O)c1cc2c(ccn2-c2ccc(F)cc2)n1C(C)C | -39 | 39* | -31 | 10 | -32 | 7
CC(=O)Nc1nc(COc2ccc3ccccc3c2)cs1 | 7 | 38* | 35 | 23 | 10 | 4
O=C(Nc1ncc([N+](=O)[O-])s1)c1cccc([N+](=O)[O-])c1 | 13 | 14 | 1 | 39* | -4 | -8
Cc1ccccc1NC1=C/C(=N\S(=O)(=O)c2ccc(C(=O)O)cc2)c2ccccc2C1=O | 2 | 3 | 9 | 59* | -15 | -14
Cc1ccc(OCCNC(=O)c2cc(C(=O)NCCOc3ccc(C)cc3)cc([N+](=O)[O-])c2)cc1 | 15 | 10 | 34 | 5 | 20 | -7
COc1ccc(NC(=O)Nc2ccc([N+](=O)[O-])cc2)cn1 | 43* | 13 | 1 | 34 | 15 | -3
SMILES | CHO parental Ca | TAAR1 agonist | TAAR1 antagonist | OX1R antag-1 | OX1R antag-2 | GPR7 antag
CC1Cc2ccccc2N1C(=S)NC(=O)c1ccco1 (centres undefined) | -7 | -1 | -10 | 11 | -7 | -12
N=c1oc2c3c4c(cc2cc1C(=O)Nc1ccccc1)CCCN4CCC3 | 62* | . | . | 95* | 94* | -4
Cc1nn(-c2ccccc2)c(C)c1NC(=O)COC(=O)/C=C/c1ccccc1 | 1 | 19 | 60* | 15 | -3 | .
CCn1c2ccccc2c2cc(CNCc3ccc(OC)cc3OC)ccc21 | -13 | 46* | 3 | 22 | 16 | 29*
CN(C)c1ccc2c(c1)Sc1cc(N(C)C)ccc1N2C(=O)c1ccccc1 | 38* | 2 | -6 | 33 | -6 | 0
COc1cc(C(O)c2nc(-c3cccc(F)c3)cs2)ccc1F (centres undefined) | . | 0 | 3 | . | . | .
O=C(NC(N1CCOCC1)C(Cl)(Cl)Cl)c1cc([N+](=O)[O-])cc([N+](=O)[O-])c1 (centres undefined) | -6 | 5 | 13 | 73* | 3 | -11
Cc1ccc(O)c(C2=Nc3ccccc3N=C(c3ccc([N+](=O)[O-])cc3)C2)c1 | -4 | 41* | 23 | 9 | -8 | 6
CC(C)[C@H](NC(=O)c1ccco1)C(=O)N1CCC[C@H]1C(=O)NCc1ccccc1 | . | 0 | 3 | . | . | .
Cc1cccc(C(C)C)c1NC(=O)CSc1cccc[n+]1[O-] | -6 | 2 | -13 | 9 | -18 | .
CCOc1ccc(S(=O)(=O)Nc2cccc(C(=O)NCC(c3ccco3)N3CCCC3)c2)cc1 (centres undefined) | -19 | 13 | -4 | 12 | -28 | .
COc1ccccc1CC(=O)O/N=C(\N)Cc1cccc2ccccc12 | -7 | 75* | 41 | 1 | -33 | -8
CCOCCCNC(=O)/C(C#N)=C/c1ccc(Cl)c([N+](=O)[O-])c1 | -3 | 3 | -7 | 26 | -25 | -5
Nc1ccc(-c2c3ccc(=O)cc-3oc3cc(O)ccc23)c(C(=O)O)c1 | 58* | . | . | 63* | 87* | .
S=C(NC1CCCCC1)N1CCc2[nH]c3ccccc3c2C1 | -15 | 1 | 5 | 1 | -28 | -16
O=C(CCN1C(=O)/C(=C/c2ccccc2Cl)SC1=S)Nc1cccnc1 | 6 | 10 | 50* | 43 | 2 | -13
CCO[C@@H]1OC(C(=O)N2CCN(Cc3ccc4c(c3)OCO4)CC2)=C[C@H](c2ccc(Br)cc2)[C@H]1CCCO | 17 | 12 | 49* | 17 | -7 | -11
Cc1ccc(C)c(C(=O)COC(=O)c2nn(C)c(=O)c3ccccc23)c1 | -27 | 6 | 41 | 33* | -1 | .
COc1ccc(-n2c(C)cc(C(=O)COC(=O)Cn3cnc4ccccc43)c2C)cc1 | 34* | 5 | 27 | 32 | 18 | 0
COC(=O)[C@]12CCCCC=C1N(Cc1ccc3c(c1)OCO3)C(=O)[C@H](CC(=O)NCc1ccc(OC)c(OC)c1)C2 | . | 14 | 59* | . | . | .
O=C(CSc1nc2ccccc2[nH]1)NC1CCCc2ccccc21 (centres undefined) | -22 | 6 | 33 | 52 | -2 | -11
